In ChEMBL document CHEMBL3808365, “Potent and Selective CK2 Kinase Inhibitors with Effects on Wnt Pathway Signaling in Vivo” (ACS Med Chem Lett, 2016):
pIC50, pKd: −log10 of the molar value. The source made the active and inactive calls. The calls are words filed in the database; no cut-off is given here.

Experiments:
L-Wnt3a = experiment: Inhibition of CK2 in mouse L-Wnt3a cells assessed as depletion of active form of beta-catenin after 1 hr by Western blot method; type: cell-based
Mus musculus [1] = experiment: In vivo inhibition of active beta-catenin phosphorylation at Ser37 or Thr41 in human SW620 cells xenografted in iv dosed Ncr nu/nu mouse after 48 hrs by Western blot analysis; type: functional, organism-based; conditions: SW-620
Outline: (§1)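 SW620 (APC mutant) xenograft mice dosed IV at 10 or 30 mg/kg; pAKT S129 and active β-catenin measured by Western blot of tumor lysates, one lane per vehicle- or compound-treated animal.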

[2] = target: Homeodomain-interacting protein kinase 4 (Homo sapiens) (UniProt Q8NE63); experiment: Inhibition of Hipk4 (unknown origin) at 0.1 uM by quantitative PCR
Chain of Homeodomain-interacting protein kinase 4 (Homo sapiens) (Q8NE63 whole entry): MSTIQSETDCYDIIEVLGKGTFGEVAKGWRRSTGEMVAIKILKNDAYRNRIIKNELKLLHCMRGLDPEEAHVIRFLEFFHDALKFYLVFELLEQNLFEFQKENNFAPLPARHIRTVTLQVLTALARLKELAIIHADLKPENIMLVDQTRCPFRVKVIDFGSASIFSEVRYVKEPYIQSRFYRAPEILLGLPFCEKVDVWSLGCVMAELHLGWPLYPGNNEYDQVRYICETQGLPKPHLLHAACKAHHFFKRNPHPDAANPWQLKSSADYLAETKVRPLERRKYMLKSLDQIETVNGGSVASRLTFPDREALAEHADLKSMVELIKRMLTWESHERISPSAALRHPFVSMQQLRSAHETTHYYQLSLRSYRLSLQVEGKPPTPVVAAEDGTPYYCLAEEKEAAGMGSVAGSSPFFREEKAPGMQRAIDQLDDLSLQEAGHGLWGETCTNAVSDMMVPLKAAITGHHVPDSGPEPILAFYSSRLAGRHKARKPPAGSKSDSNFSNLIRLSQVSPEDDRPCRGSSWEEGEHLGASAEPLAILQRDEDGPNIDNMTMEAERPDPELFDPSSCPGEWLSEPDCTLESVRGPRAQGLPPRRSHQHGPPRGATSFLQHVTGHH
Outline: (§2)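 Single-concentration screen at 0.1 μM, run as part of a selectivity panel of 402 kinases.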

Mus musculus [3] = experiment: In vivo inhibition of AKT phosphorylation in human SW620 cells xenografted in iv dosed Ncr nu/nu mouse after 48 hrs by Western blot analysis; type: functional, organism-based; conditions: SW-620; outline: as §1
[4] = Aqueous solubility of the compound in phosphate buffer at pH 7.4 incubated for 24 hrs by LC/MS/MS method; type: physicochemical
Mus musculus [5] = experiment: Toxicity in ip dosed Ncr nu/nu mouse xenografted with human HCT-116 cells harboring beta-catenin mutation assessed as reversible body weight loss measured on day 25; type: organism-based; conditions: in vivo
Mus musculus [6] = experiment: In vivo inhibition of AKT phosphorylation at S129 in human DLD1 cells xenografted in Ncr nu/nu mouse at 10 mg/kg, iv measured up to 24 hrs; type: functional, organism-based; conditions: DLD-1
Outline: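 DLD-1 TOPflash xenograft mice given a single 10 mg/kg IV dose; tumor AKT Ser129 phosphorylation assessed out to 24 h.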

[7] = target: Dual specificity tyrosine-phosphorylation-regulated kinase 1A (Homo sapiens) (UniProt Q13627); experiment: Inhibition of Dyrk1a (unknown origin) at 0.1 uM by quantitative PCR; outline: as §2
[8] = target: Death-associated protein kinase 2 (Homo sapiens) (UniProt Q9UIK4); experiment: Inhibition of Dapk2 (unknown origin) at 0.1 uM by quantitative PCR; outline: as §2
Chain of Death-associated protein kinase 2 (Homo sapiens) (Q9UIK4 whole entry, looked up): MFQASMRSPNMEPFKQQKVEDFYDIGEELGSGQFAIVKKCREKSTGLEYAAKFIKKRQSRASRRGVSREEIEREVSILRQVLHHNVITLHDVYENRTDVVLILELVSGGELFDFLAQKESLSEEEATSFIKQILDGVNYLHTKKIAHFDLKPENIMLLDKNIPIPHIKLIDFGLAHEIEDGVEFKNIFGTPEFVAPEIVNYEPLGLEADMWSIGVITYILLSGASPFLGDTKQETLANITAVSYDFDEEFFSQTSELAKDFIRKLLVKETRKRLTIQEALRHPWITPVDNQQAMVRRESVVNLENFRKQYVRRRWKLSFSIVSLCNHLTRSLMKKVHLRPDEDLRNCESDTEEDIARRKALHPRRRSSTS

[9] = Antitumor activity against human HCT116 cells harboring beta-catenin mutation xenografted in Ncr nu/nu mouse at 30 mg/kg, ip administered as bolus dose for once in every week for 3 weeks; type: functional; conditions: HCT-116, ip, 504 h, read-out: TGI
Outline: (§3)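 Mouse xenografts (HCT-116 β-catenin mutant; SW620 APC mutant) dosed at 30 mg/kg weekly for 3 cycles; efficacy expressed as % tumor growth inhibition.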

[10] = Intrinsic clearance in rat hepatocyte assessed per 10^6 cells; type: ADME, cell-based; conditions: hepatocytes, read-out: CLH
Mus musculus [11] = experiment: Toxicity in ip dosed Ncr nu/nu mouse xenografted with human SW620 cells harboring APC mutation assessed as reversible body weight loss measured on day 25; type: organism-based, SW-620; conditions: in vivo
[12] = target: Dual specificity tyrosine-phosphorylation-regulated kinase 1B (Homo sapiens) (UniProt Q9Y463); experiment: Inhibition of Dyrk1b (unknown origin) 0.1 uM by quantitative PCR; outline: as §2
Chain of Dual specificity tyrosine-phosphorylation-regulated kinase 1B (Homo sapiens) (Q9Y463 whole entry, looked up): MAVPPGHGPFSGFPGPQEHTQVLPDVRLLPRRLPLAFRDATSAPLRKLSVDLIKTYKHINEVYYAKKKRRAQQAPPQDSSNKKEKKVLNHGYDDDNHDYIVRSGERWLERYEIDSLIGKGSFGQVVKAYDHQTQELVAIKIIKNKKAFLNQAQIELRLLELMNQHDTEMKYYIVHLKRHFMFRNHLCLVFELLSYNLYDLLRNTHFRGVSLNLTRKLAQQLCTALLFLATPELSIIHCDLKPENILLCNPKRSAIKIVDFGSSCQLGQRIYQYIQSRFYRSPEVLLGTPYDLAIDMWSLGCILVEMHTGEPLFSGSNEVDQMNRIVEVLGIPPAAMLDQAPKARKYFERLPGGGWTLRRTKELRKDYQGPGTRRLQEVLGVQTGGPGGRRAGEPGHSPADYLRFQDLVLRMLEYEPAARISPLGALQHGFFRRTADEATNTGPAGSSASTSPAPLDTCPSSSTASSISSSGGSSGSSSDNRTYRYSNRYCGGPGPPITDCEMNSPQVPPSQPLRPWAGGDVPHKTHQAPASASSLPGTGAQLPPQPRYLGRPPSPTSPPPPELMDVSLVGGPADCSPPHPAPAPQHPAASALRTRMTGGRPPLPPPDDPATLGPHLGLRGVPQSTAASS

Plasma = experiment: Drug uptake in Ncr nu/nu mouse plasma xenografted with human DLD1 cells at 10 mg/kg, iv measured up to 24 hrs; type: ADME, organism-based, DLD-1; conditions: in vivo
Outline: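 Single 10 mg/kg IV dose in DLD-1 TOPflash xenograft mice; plasma drug concentration followed to 24 h.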

[13] = Antitumor activity against human SW620 cells harboring APC mutation xenografted in Ncr nu/nu mouse at 30 mg/kg, ip administered as bolus dose for once in every week for 3 weeks; type: functional; conditions: SW-620, ip, 504 h, read-out: TGI; outline: as §3
Mus musculus [14] = experiment: In vivo inhibition of Wnt-associated Tcf4-luciferase gene transcription in human DLD1 cells xenografted in Ncr nu/nu mouse at 10 mg/kg, iv measured at 8 hrs; type: functional; conditions: DLD-1, iv
[15] = target: Homeodomain-interacting protein kinase 2 (Homo sapiens) (UniProt Q9H2X6); conditions: 0.1 uM
[16] = target: Death-associated protein kinase 3 (Homo sapiens) (UniProt O43293); experiment: Inhibition of Dapk3 (unknown origin) at 0.1 uM by quantitative PCR; outline: as §2
Chain of Death-associated protein kinase 3 (Homo sapiens) (O43293 whole entry, looked up): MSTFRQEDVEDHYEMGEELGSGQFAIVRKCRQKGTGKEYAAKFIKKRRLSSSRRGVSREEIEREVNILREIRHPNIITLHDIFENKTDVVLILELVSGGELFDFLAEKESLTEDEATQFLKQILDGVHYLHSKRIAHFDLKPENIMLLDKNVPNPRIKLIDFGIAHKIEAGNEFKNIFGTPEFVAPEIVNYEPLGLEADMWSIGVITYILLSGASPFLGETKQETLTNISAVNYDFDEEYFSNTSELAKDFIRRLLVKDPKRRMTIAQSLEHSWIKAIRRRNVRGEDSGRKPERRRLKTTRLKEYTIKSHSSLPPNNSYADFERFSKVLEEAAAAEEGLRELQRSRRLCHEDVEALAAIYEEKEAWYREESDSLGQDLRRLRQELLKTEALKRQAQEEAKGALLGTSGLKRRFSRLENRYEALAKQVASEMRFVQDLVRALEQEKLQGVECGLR

[17] = target: Homeodomain-interacting protein kinase 1 (Homo sapiens) (UniProt Q86Z02); experiment: Inhibition of Hipk1 (unknown origin) at 0.1 uM by quantitative PCR; outline: as §2
[18] = target: Homeodomain-interacting protein kinase 3 (Homo sapiens) (UniProt Q9H422); experiment: Inhibition of Hipk3 (unknown origin) at 0.1 uM by quantitative PCR; outline: as §2
Mus musculus [19] = experiment: Toxicity in Ncr nu/nu mouse xenografted with human SW620 cells harboring APC mutation assessed as reduction in body weight at 30 mg/kg, ip measured on day 25; type: organism-based, SW-620; set-up: scale not given: the % may be the effect or the level left; conditions: in vivo
Outline: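 SW620 (APC mutant) xenograft mice dosed weekly for 3 cycles; body weight change in treated animals recorded on day 25 as mean % change.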

[20] = Intrinsic clearance in human liver microsomes; type: ADME; conditions: read-out: CLH
[21] = Fraction unbound in human plasma at 10 uM by equilibrium dialysis method; type: ADME, cell-free
SW-620 = experiment: Antitumor activity against human SW620 cells harboring APC mutation xenografted in ip dosed Ncr nu/nu mouse administered as bolus dose for once in every week for 3 weeks; type: functional, organism-based
[22] = Antiproliferative activity against human SW620 cells after 72 hrs by alamar blue assay; type: functional; conditions: SW-620, 72 h
[23] = target: Bone morphogenetic protein receptor type-1B (Homo sapiens) (UniProt O00238); experiment: Inhibition of BMPR1b (unknown origin) at 0.1 uM by quantitative PCR
[24] = Inhibition of CK2 in mouse L-Wnt3a cells assessed as suppression of Wnt3a-mediated L S/L Super TOPFlash reporter gene transcription after 24 hrs; conditions: L Wnt-3A
[25] = Antiproliferative activity against human […] cells after 72 hrs by alamar blue assay; type: functional; conditions: HCT-116, 72 h
[26] = target: Dual specificity tyrosine-phosphorylation-regulated kinase 3 (Homo sapiens) (UniProt O43781); experiment: Inhibition of Dyrk3 (unknown origin) at 0.1 uM by quantitative PCR; outline: as §2
Chain of Dual specificity tyrosine-phosphorylation-regulated kinase 3 (Homo sapiens) (O43781 whole entry): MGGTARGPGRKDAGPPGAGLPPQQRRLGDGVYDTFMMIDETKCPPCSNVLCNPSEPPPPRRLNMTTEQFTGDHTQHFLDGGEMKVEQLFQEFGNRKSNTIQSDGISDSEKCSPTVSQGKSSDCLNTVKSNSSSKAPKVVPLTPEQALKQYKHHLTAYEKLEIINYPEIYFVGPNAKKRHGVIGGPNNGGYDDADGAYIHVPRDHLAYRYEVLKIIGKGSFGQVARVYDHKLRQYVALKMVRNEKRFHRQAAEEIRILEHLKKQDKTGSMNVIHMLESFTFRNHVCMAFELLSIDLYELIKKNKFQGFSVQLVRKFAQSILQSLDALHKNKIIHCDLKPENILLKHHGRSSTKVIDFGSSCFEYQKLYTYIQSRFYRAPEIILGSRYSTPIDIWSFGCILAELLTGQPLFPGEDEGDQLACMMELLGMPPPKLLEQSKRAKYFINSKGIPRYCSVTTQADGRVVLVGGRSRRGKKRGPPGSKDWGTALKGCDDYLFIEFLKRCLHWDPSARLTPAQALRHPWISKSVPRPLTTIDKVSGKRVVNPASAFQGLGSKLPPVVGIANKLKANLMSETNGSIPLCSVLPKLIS

[27] = target: Voltage-gated inwardly rectifying potassium channel KCNH2 (Homo sapiens, UniProt Q12809); experiment: Inhibition of human ERG expressed in CHO cells by patch clamp assay; type: cell-based
Chain of Voltage-gated inwardly rectifying potassium channel KCNH2 (Q12809 whole entry): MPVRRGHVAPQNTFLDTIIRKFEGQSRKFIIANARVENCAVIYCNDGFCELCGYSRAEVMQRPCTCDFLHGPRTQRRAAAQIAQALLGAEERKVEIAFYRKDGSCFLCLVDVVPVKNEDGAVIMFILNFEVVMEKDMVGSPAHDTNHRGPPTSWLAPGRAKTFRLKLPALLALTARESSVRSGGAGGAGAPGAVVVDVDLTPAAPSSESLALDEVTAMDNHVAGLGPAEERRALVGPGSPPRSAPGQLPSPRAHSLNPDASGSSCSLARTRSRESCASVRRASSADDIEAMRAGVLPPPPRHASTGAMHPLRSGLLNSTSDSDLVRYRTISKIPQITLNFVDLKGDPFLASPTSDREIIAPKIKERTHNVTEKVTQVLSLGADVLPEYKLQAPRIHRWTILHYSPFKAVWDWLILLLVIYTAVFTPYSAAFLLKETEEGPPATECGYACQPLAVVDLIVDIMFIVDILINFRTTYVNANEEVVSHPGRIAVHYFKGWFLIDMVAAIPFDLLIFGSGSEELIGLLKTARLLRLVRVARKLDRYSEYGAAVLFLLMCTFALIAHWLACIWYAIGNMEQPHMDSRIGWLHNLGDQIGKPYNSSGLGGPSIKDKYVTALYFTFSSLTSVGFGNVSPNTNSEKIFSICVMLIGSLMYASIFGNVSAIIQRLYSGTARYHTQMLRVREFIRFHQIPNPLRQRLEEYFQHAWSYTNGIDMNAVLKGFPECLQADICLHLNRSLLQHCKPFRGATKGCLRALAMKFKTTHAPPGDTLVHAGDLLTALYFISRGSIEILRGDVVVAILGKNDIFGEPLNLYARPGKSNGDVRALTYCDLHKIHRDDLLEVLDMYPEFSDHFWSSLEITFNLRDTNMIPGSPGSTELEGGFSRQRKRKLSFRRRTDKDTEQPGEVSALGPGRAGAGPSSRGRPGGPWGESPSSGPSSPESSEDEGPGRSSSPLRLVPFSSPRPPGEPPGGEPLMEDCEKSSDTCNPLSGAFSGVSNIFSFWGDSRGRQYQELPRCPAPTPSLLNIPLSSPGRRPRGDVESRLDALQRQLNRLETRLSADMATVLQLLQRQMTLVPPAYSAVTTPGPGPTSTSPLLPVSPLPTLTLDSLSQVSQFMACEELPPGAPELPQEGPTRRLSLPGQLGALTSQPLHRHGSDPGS

[28] = Antiproliferative activity against human DLD1 cells after 72 hrs by alamar blue assay; type: functional; conditions: DLD-1, 72 h
HCT-116 = experiment: Antitumor activity against human HCT116 cells harboring beta-catenin mutation xenografted in ip dosed Ncr nu/nu mouse administered as bolus dose for once in every week for 3 weeks; type: functional, organism-based
[29] = target: Dual specificity tyrosine-phosphorylation-regulated kinase 4 (Homo sapiens) (UniProt Q9NR20); experiment: Inhibition of Dyrk4 (unknown origin) at 0.1 uM by quantitative PCR; outline: as §2
Chain of Dual specificity tyrosine-phosphorylation-regulated kinase 4 (Homo sapiens) (Q9NR20 whole entry, the tested form may be a part): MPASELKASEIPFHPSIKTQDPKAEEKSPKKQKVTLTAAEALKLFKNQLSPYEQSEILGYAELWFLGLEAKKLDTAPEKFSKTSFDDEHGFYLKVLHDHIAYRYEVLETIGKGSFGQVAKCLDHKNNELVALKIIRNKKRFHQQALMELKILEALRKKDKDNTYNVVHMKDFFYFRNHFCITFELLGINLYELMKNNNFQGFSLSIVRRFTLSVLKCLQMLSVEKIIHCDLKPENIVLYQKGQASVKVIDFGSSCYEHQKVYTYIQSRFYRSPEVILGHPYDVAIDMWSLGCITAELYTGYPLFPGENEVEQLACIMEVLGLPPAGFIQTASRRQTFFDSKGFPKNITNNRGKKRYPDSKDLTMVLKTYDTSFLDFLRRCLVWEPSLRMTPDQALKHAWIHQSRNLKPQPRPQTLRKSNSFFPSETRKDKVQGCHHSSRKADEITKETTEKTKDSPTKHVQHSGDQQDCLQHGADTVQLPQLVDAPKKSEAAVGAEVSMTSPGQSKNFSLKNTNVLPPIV

[30] = target: T1, Casein kinase II subunit alpha (Homo sapiens, UniProt P68400); experiment: Binding affinity to His-tagged recombinant human CK2alpha (6 to 335 residues) after 50 to 116.7 mins by surface plasmon resonance assay
T1 sequence (P68400 whole entry, the tested form may be a part): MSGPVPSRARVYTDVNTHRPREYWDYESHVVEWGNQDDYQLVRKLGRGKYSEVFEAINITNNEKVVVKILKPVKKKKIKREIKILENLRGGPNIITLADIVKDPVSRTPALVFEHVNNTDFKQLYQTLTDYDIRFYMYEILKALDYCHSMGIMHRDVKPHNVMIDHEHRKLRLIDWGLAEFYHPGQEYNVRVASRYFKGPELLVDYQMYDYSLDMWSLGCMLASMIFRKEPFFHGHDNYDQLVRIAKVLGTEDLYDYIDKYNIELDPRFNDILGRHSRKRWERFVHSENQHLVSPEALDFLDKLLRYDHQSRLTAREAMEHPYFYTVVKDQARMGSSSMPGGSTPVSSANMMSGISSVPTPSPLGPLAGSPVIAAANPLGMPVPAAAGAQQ

Casein kinase II = Casein kinase II (Homo sapiens, UniProt P19784+P67870+P68400); experiment: Inhibition of CK2 in human DLD1 HA-myr-AKT1 cells assessed as suppression of AKTser129 phosphorylation after 3 to 24 hrs by Western blot analysis
Liver microsome [31] = experiment: Drug metabolism in rat liver microsomes in presence of ABT; type: ADME
Outline: (§4)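 Metabolite formation studied in rat and human liver microsome incubations with ABT present, to probe oxidative clearance.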

Rattus norvegicus = experiment: AUC in rat at 10 mg/kg, po; type: ADME, organism-based; conditions: in vivo
Hepatocyte = experiment: Drug metabolism in rat hepatocytes assessed as oxidative demethylated metabolite formation; type: ADME, cell-based
Liver microsome [32] = experiment: Drug metabolism in human liver microsomes in presence of ABT; type: ADME; outline: as §4
[33] = target: T1, Casein kinase II subunit alpha; experiment: Inhibition of full length N-terminal 6xHis-tagged recombinant human CK2alpha expressed in fall armyworm Sf21 cells using BODIPY-FL-RRRDDDSDDD-CONH2 as substrate after 90 mins by mobility shift assay

## CC(=O)Nc1cc(Nc2cc(NC3CC3)n3ncc(C#N)c3n2)ccc1N(C)CCN
L-Wnt3a
  inhibition: Dose-dependent effect
Mus musculus [1]
  inhibition: Dose-dependent effect
[2]
  inhibition: > 50%
Mus musculus [3]
  inhibition: Dose-dependent effect
[4]
  solubility at 24 h: > 1000 µM
Mus musculus [5]
  Activity: Dose-dependent effect
Mus musculus [6]
  inhibition: Active
[7]
  inhibition: > 50%
[8]
  inhibition: > 50%
[9]
  inhibition in vivo at 30 mg/kg: 94%
[10]
  hepatocyte CLint: 8 µL/min/1e6 cells
Mus musculus [11]
  Activity: Dose-dependent effect
[12]
  inhibition: > 50%
Plasma
  Drug uptake: Not Active
[13]
  inhibition in vivo at 30 mg/kg: 74%
Mus musculus [14]
  inhibition in vivo at 10 mg/kg: 40%
[15]
  inhibition: > 50%
[16]
  inhibition: > 50%
[17]
  inhibition: > 50%
[18]
  inhibition: > 50%
Mus musculus [19]
  Activity: 6.8%
[20]
  microsomal CLint: 7 µL/min/mg
[21]
  fraction unbound at 10 µM: 0.39
SW-620
  TGI: Dose-dependent effect
[22]
  GI50: 5 nM
[23]
  inhibition: 74%
[24]
  pIC50: 7.37
[25]
  GI50: 10 nM
[26]
  inhibition: > 50%
[27]
  pIC50: < 4.00
[28]
  GI50: 50 nM
HCT-116
  TGI: Dose-dependent effect
[29]
  inhibition: > 50%

## CC(=O)Nc1cc(Nc2cc(NC3CC3)n3ncc(C#N)c3n2)ccc1N(C)CCN(C)C
[30]
  pKd: 10.32
[4]
  solubility at 24 h: > 1000 µM
Casein kinase II
  pIC50: 9.00
Liver microsome [31]
  Drug metabolism: metabolite_notdetected
[10]
  hepatocyte CLint: 32 µL/min/1e6 cells
[20]
  microsomal CLint: 9 µL/min/mg
[21]
  fraction unbound at 10 µM: 0.26
[22]
  GI50: 30 nM
Rattus norvegicus
  AUC: 0.36 µM·h
[24]
  pIC50: 7.12
[25]
  GI50: 30 nM
Hepatocyte
  Drug metabolism: metabolite_detected
[27]
  pIC50: 5.40
[28]
  GI50: 80 nM
Liver microsome [32]
  Drug metabolism: metabolite_notdetected
[33]
  pIC50: > 8.52
